Assay [1] is described as follows: Her2 expression decrease, cell viability multiplex – SKBR3 breast tumor cells, AlphaScreen, ATP viability, primary screen (AID 461).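 For Her2 level: lower value means less Her2 protein in the cells.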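 For viability: percent of carrier control wells set as 100% viability.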 The conditions noted are these: SKBR3 Her2 protein level, 18-24 h, measured here: SKBR3 viability, ATP luminescence, at 10 µM. For orientation: Bead proximity is the source of the signal in Alpha formats.
For assay [2], the target named is Receptor tyrosine-protein kinase erbB-2 (Homo sapiens) (UniProt P04626). The description is as above. The conditions noted are these: 18-24 h, at 10 µM, stronger effect = lower value.
Assay [3] is described as follows: reduced viability of SK-BR-3 breast cancer cells – cell-based, 24 h, human, pilot screen (AID 572;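 active = viability at or below 10% of carrier control in both of two separate runs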;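 note: compound exposure lasted between 18 and 24 h rather than exactly 24 h; 100% = carrier-treated control wells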). The note with it: SK-BR-3 viability, CellTiter-Glo luminescence, at 10 µM, stronger effect = lower value. A general note: ATP-based viability assays read luminescence as a measure of living cells.
A short description of assay [4]: HUVEC growth inhibition – cell-based, human, primary screen (AID 575;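 active = viability at or below 30% in both replicate assays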;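 note: 100% = median of untreated cell wells with 0.1% DMSO on each plate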). The conditions noted are these: HUVEC proliferation, CellTiter-Glo luminescence, 72 h; at 10 µM; stronger effect = lower value. An outline of the steps:
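material = primary HUVEC, no more than 12 passages | input = 1250 cells per well | controls = vehicle and MePR control wells | measured by = CTG luminescence | times = 72 h compound incubation | format = collagen-coated 384-well format | read-out = % viability vs DMSO wells | doses = single 10 µM dose, 0.1% DMSO, from 5x medium stock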

The nature of assay [5]: H69AR cell proliferation blockers – human, duplicate replicates, primary screen (AID 580;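 active = viability at or under a set limit in both replicates, limit being median viability minus 3 SD, cut at about 48% in these data, passing the limit was not always enough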;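 note: 100% = mean luminescence of untreated wells and 0% = no signal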). The conditions noted are these: H69AR lung tumor cells viability, ATP luminescence, 72 h; at 10 µM; stronger effect = lower value.
The nature of assay [6]: MRP1 drug-resistance reversers in H69AR cells – cell-based, doxorubicin co-treatment, pilot screen (AID 601;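 active = viability loss from added drug above about 55%, and viability with drug at most 40%, in both replicates, limit read from the data, passing the limit was not always enough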). The note with it: CellTiter-Glo, 72 h, at 10 µM; for differential viability (reversal): stronger effect = higher value.
Assay [7] is described as follows: yeast transport mutant growth inhibition pilot in 384-well plates, post-Golgi transport modulator project (AID 636; in the data active = inhibition above about 31%). The conditions noted are these: absorbance 615 nm, about 18 h, stronger effect = higher value.
The nature of assay [8]: growth suppression of yeast trafficking mutant, preliminary HTS, modulators of trafficking downstream of Golgi apparatus project, 1536-format plate, OD 615 nm (AID 637; in the data active = inhibition above about 30%). The note with it: yeast transport mutant growth, absorbance 615 nm, 18 h; stronger effect = higher value.
The mark [9] stands for this setting: H69AR cells + 2 uM doxorubicin, measured here: viability with 2 uM doxorubicin, stronger effect = lower value.
The mark [10] stands for this setting: H69AR cells, compound alone cytotoxicity.

Active and inactive are the calls of the source.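 Rule for the calls, unless noted: active = Her2 level under about 52% in both replicate screens, with viability over 70% of control (limit read from the data); inconclusive = Her2 under the limit in one screen only, or viability under 70%; inactive = Her2 level above the set limit.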

A word on the viability: it is a read-out of living cells in per cent, often relative to untreated cells. As a reminder, the inhibition is the drop in the measured response relative to a control, in per cent.

Chain of Receptor tyrosine-protein kinase erbB-2 (Homo sapiens) (P04626 whole entry, looked up): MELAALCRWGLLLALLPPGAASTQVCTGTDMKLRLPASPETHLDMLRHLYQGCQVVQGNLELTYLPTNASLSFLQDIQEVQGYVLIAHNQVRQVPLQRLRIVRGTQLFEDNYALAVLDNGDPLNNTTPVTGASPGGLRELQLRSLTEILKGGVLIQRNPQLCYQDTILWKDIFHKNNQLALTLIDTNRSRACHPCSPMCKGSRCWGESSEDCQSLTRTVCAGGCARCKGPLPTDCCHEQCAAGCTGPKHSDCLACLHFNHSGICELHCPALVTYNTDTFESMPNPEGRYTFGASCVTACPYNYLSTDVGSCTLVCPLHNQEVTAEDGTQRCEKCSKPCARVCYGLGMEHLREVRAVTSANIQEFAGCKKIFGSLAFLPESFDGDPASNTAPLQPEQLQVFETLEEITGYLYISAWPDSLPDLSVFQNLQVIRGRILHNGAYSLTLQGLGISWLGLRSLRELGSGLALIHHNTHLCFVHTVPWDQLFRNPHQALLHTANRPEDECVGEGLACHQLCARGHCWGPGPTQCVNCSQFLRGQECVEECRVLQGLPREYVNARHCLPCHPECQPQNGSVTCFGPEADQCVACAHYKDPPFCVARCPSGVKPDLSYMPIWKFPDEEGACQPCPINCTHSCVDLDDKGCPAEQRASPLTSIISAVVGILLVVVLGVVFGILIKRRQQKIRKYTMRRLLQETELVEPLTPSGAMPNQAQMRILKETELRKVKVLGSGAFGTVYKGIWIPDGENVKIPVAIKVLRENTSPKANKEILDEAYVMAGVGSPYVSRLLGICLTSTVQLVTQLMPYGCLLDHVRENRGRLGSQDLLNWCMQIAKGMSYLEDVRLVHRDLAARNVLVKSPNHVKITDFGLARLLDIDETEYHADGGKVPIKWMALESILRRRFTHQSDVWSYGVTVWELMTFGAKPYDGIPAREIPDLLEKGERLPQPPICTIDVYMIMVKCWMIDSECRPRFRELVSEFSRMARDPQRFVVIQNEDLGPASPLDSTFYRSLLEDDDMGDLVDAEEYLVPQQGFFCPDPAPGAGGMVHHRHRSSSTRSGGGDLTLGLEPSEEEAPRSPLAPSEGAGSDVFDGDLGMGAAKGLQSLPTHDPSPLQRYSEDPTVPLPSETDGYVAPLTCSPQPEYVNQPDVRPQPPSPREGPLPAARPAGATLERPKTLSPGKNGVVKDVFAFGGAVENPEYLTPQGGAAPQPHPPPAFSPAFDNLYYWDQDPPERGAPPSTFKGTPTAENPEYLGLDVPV

Consider `Cc1cc(=O)n2nc(-c3ccccc3)sc2n1`, for which the viability in assay [1] is 101%; in assay [3] it was 101% (inactive); in assay [4], 97.2% (inactive); in assay [5], 92.3% (inactive); in assay [6] (setting [9]) it was 87.8%; in assay [6] (setting [10]), 92.3%. Further, in assay [2], the Her2 level is 92.5% (inactive). Moreover, the differential viability (reversal) in assay [6] (H69AR cells + 2 uM doxorubicin) was 4.42% (inactive). For the same compound, the inhibition in assay [7] was -3.73% (inactive); in assay [8] it was 1.11% (inactive).
As to `COc1ccc(-n2nc(C(=O)Nc3ccc4c(c3)OCO4)c3c4ccccc4n(C)c3c2=O)cc1`, the viability in assay [1] was 99%; in assay [3] it was 99% (inactive); in assay [4], 98% (inactive); in assay [5], 92.6% (inactive); in assay [6] (setting [9]) it was 104%; in assay [6] (setting [10]), 92.6%. For the same compound, in assay [2], the Her2 level is 88.5% (inactive). Also, the differential viability (reversal) in assay [6] (H69AR cells + 2 uM doxorubicin) is -10.9% (inactive). In addition, the inhibition in assay [7] was -3.03% (inactive); in assay [8], -1.45% (inactive).
As for `COC(=O)c1ccccc1NC(=O)c1noc2c1CCC2`, the viability is 93% in assay [1]; 93% (inactive) in assay [3]; 86.7% (inactive) in assay [4]; 74.8% (inactive) in assay [5]; 79.4% in assay [6] (setting [9]); 74.8% in assay [6] (setting [10]). Further, the Her2 level in assay [2] was 83.5% (inactive). Moreover, the differential viability (reversal) in assay [6] (H69AR cells + 2 uM doxorubicin) is -4.56% (inactive). The inhibition is -7.37% (inactive) in assay [7] and 2.55% (inactive) in assay [8].
Take `Cc1ccc(Cl)cc1NC(=O)CSc1nnc(C)n1-c1ccccc1`: the viability in assay [1] was 90%; in assay [3], 90% (inactive); in assay [4], 91% (inactive); in assay [5] it was 86.6% (inactive); in assay [6] (setting [9]) it was 80.6%; in assay [6] (setting [10]), 86.6%. Further, in assay [2], the Her2 level was 79% (inactive). Also, the differential viability (reversal) in assay [6] (H69AR cells + 2 uM doxorubicin) was 6.06% (inactive). The inhibition in assay [7] is -2.63% (inactive); in assay [8], 0.65% (inactive).
Consider `Cc1ccc(-c2nnn(CC(=O)N(CC3CCCO3)C(C(=O)NC(C)(C)C)c3ccc(F)cc3)n2)o1` (stereo not given), for which the viability was 106% in assay [1]; 106% (inactive) in assay [3]; 100% (inactive) in assay [4]; 101% (inactive) in assay [5]; 97.4% in assay [6] (setting [9]); 101% in assay [6] (setting [10]). Further, the Her2 level in assay [2] is 96% (inactive). In addition, in assay [6] (H69AR cells + 2 uM doxorubicin), the differential viability (reversal) was 3.52% (inactive). In addition, the inhibition in assay [7] is -1.07% (inactive); in assay [8] it was -4.03% (inactive).
Consider `O=C(c1cccc2ccccc12)N1CCC(N2CCN(c3ccccc3)CC2)CC1`, for which the viability in assay [1] was 84%; in assay [3], 84% (inactive); in assay [4], 81.7% (inactive); in assay [5], 88% (inactive); in assay [6] (setting [9]), 92%; in assay [6] (setting [10]), 88%. The Her2 level in assay [2] was 90.5% (inactive). The differential viability (reversal) in assay [6] (H69AR cells + 2 uM doxorubicin) is -4% (inactive). For the same compound, the inhibition in assay [7] was -1.97% (inactive); in assay [8], -4.43% (inactive).
As for `Cc1c(NC(=O)CN2c3cccc4cccc(c34)S2(=O)=O)c(=O)n(-c2ccccc2)n1C`, the viability in assay [1] is 122%; in assay [3], 122% (inactive); in assay [4], 82.6% (inactive); in assay [5], 102% (inactive); in assay [6] (setting [9]), 82.5%; in assay [6] (setting [10]) it was 102%. The Her2 level in assay [2] was 93% (inactive). In addition, the differential viability (reversal) in assay [6] (H69AR cells + 2 uM doxorubicin) is 19.1% (inactive). Moreover, the inhibition was -4.27% (inactive) in assay [7] and 7.9% (inactive) in assay [8].
With `Oc1ccc2[nH]cnc2c1CN1CCCCC1`, the viability was 113% in assay [1]; 113% (inactive) in assay [3]; 107% (inactive) in assay [4]; 99.7% (inactive) in assay [5]; 92.5% in assay [6] (setting [9]); 99.7% in assay [6] (setting [10]). Further, the Her2 level in assay [2] is 110% (inactive). For the same compound, in assay [6] (H69AR cells + 2 uM doxorubicin), the differential viability (reversal) is 7.21% (inactive). Also, the inhibition was -5.39% (inactive) in assay [7] and 3.28% (inactive) in assay [8].
As for `O=C(CCN1CCOCC1)Nc1cccc(Br)c1`, the viability in assay [1] is 100%; in assay [3], 100% (inactive); in assay [4], 78.9% (inactive); in assay [5], 92.9% (inactive); in assay [6] (setting [9]) it was 85.2%; in assay [6] (setting [10]), 92.9%. In assay [2], the Her2 level was 86% (inactive). Further, the differential viability (reversal) in assay [6] (H69AR cells + 2 uM doxorubicin) is 7.72% (inactive). The inhibition in assay [7] is -5.47% (inactive); in assay [8], -6.56% (inactive).
Consider `Cc1cc(Br)ccc1NC(=O)CNC(=O)CSc1n[nH]c(N)n1`, for which the viability in assay [1] is 110%; in assay [3], 110% (inactive); in assay [4], 99.3% (inactive); in assay [5], 104% (inactive); in assay [6] (setting [9]) it was 87.3%; in assay [6] (setting [10]), 104%. For the same compound, the Her2 level in assay [2] was 89.5% (inactive). The differential viability (reversal) in assay [6] (H69AR cells + 2 uM doxorubicin) is 16.3% (inactive). Further, the inhibition in assay [7] is -6.22% (inactive); in assay [8], 8.41% (inactive).
Take `CCOC(=O)c1ccc(NC2OC(=O)c3ccccc32)cc1` (stereo not given): the viability is 106% in assay [1]; 106% (inactive) in assay [3]; 77.4% (inactive) in assay [4]; 91.9% (inactive) in assay [5]; 95.8% in assay [6] (setting [9]); 91.9% in assay [6] (setting [10]). The Her2 level in assay [2] was 93% (inactive). Also, the differential viability (reversal) in assay [6] (H69AR cells + 2 uM doxorubicin) is -3.92% (inactive). Also, the values for the inhibition in assay [7] and in assay [8] were -6.89% (inactive) and 6.17% (inactive), respectively.
Consider `O=C(Nc1ccc(N2CCCCC2)cc1)c1ccc(F)cc1`, for which the viability in assay [1] is 84%; in assay [3] it was 84% (inactive); in assay [4], 80% (inactive); in assay [5], 83.1% (inactive); in assay [6] (setting [9]), 78.8%; in assay [6] (setting [10]) it was 83.1%. In assay [2], the Her2 level is 106% (inactive). Moreover, the differential viability (reversal) in assay [6] (H69AR cells + 2 uM doxorubicin) is 4.35% (inactive). The inhibition in assay [7] was 1.79% (inactive); in assay [8] it was -0.5% (inactive).
Turning to `CC(C)OC(=O)c1cc(=O)[nH]c2ccccc12`, the viability in assay [1] was 128%; in assay [3], 128% (inactive); in assay [4], 95.7% (inactive); in assay [5] it was 102% (inactive); in assay [6] (setting [9]) it was 80.7%; in assay [6] (setting [10]) it was 102%. The Her2 level in assay [2] was 79% (inactive). Moreover, in assay [6] (H69AR cells + 2 uM doxorubicin), the differential viability (reversal) was 21.9% (inactive). The inhibition in assay [7] is -2.47% (inactive); in assay [8], -2.22% (inactive).
Turning to `Cc1cccc(-c2cc3nc4c(c(N5CCOCC5)n3n2)CCCC4)c1`, the viability in assay [1] is 93%; in assay [3] it was 93% (inactive); in assay [4], 71.7% (inactive); in assay [5], 76% (inactive); in assay [6] (setting [9]), 78.4%; in assay [6] (setting [10]), 76%. Further, in assay [2], the Her2 level is 70% (inactive). The differential viability (reversal) in assay [6] (H69AR cells + 2 uM doxorubicin) is -2.37% (inactive). In addition, the inhibition in assay [7] was -6.76% (inactive); in assay [8], 2.95% (inactive).
Turning to `O=C(C1CCN(S(=O)(=O)c2cccnc2)CC1)N1CCN(c2ccc(Cl)cc2)CC1`, the viability in assay [1] is 84%; in assay [3], 84% (inactive); in assay [4] it was 70.2% (inactive); in assay [5] it was 89.7% (inactive); in assay [6] (setting [9]) it was 70.9%; in assay [6] (setting [10]), 89.7%. Moreover, the Her2 level in assay [2] is 81% (inactive). Moreover, the differential viability (reversal) in assay [6] (H69AR cells + 2 uM doxorubicin) was 18.8% (inactive). The inhibition is -2.11% (inactive) in assay [7] and -4.44% (inactive) in assay [8].
For `O=C(NCc1ccco1)c1cnc2n(c1=O)CCS2`, the viability in assay [1] is 101%; in assay [3] it was 101% (inactive); in assay [4], 91.3% (inactive); in assay [5] it was 89.5% (inactive); in assay [6] (setting [9]), 89.2%; in assay [6] (setting [10]) it was 89.5%. The Her2 level in assay [2] is 94.5% (inactive). For the same compound, the differential viability (reversal) in assay [6] (H69AR cells + 2 uM doxorubicin) was 0.265% (inactive). For the same compound, the inhibition in assay [7] is 0.78% (inactive); in assay [8], -1.48% (inactive).

Values taken from PubChem BioAssay.
